Data on one compound can be found in article PMC4254804 (Nature communications, 2014).

The assay deals with TopBP1 (Homo sapiens, UniProt Q92547). In kind it is biochemical. The method, boiled down:
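E. coli BL21-expressed (0.1 mM IPTG) TopBP1-BRCT7/8, GST cleaved off with PreScission, 2 μg preincubated with compound in NETN-A (50 mM NaCl, 1 mM EDTA, 20 mM Tris, 0.5% NP-40), 3 h, 4°C, rotating. Then 2 μg biotin-pS1159 peptide (non-phospho peptide control; streptavidin-Sepharose) or GST-p53-DBD (GST control; glutathione-Sepharose) added, 3 h, 4°C. Six NETN-B washes; SDS-PAGE, anti-TopBP1 immunoblot.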

Chain of TopBP1 (Q92547 1264-1493 limits assumed): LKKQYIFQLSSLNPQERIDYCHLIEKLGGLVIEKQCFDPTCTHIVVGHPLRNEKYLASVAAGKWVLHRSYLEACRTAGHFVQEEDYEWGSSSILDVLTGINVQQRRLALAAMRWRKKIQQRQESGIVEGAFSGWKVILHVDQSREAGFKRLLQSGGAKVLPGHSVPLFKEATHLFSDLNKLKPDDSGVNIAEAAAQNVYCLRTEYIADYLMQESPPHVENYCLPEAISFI

Regarding `O=C(O)CN(CC(=O)O)Cc1cc2c(cc1O)Oc1cc(O)c(CN(CC(=O)O)CC(=O)O)cc1C21OC(=O)c2ccccc21` [calcein], the “Pulldown competition with purified proteins: biotin-pS1159 peptide streptavidin” value is on record as “submicromolar”.
